FLuc stim CS: FLuc activators, initial screening, artefact control for FLuc-dependent activation tests, biochemical, ATPlite luminescence | Luciferin 4-monooxygenase (Photinus pyralis), P08659 | ATPlite luciferase biochemical, 10 min; 0 = ATP-free wells, 1 = DMSO control | activation factor at 10 µM | 200,000 tested, under 10 active;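 active = luciferase activation factor, scaled between plate controls, of at least 2 with compound at 10 µM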
Target sequence (P08659 whole entry, looked up): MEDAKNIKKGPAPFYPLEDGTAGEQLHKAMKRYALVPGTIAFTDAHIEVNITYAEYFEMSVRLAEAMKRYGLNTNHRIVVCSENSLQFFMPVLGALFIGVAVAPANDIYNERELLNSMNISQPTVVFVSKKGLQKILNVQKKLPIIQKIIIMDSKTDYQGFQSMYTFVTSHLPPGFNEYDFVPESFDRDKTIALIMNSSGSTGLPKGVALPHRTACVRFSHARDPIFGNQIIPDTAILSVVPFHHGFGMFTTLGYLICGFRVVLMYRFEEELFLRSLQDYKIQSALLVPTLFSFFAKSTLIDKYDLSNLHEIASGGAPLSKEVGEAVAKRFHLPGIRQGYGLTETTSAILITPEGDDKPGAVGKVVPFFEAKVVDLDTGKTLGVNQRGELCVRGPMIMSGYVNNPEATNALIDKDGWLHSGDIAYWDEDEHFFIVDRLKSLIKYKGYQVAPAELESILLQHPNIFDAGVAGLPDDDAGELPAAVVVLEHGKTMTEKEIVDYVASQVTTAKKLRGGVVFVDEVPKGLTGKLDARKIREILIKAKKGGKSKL
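Material: luciferase plus luciferin reagent, cell-free. Medium: PBS buffer for ATP. Also added: ATP substrate, dispensed from a 10.24 µM working solution in PBS. Doses: test compounds dosed from 2 mM stocks in 100% DMSO. Incubation: 10 min post-reagent at room temperature. Technique: light output (luminescence). Read-out basis: luminescence gain marking luciferase activators.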
FLuc inh counter: firefly luciferase enzyme inhibitors, primary screen, artefact control for luciferase-based inhibitor screens, biochemical, luminescence, ATPLite; Luciferin 4-monooxygenase (Photinus pyralis), P08659; 10 min; inhibition, % at 10 µM; 200,000 tested, 1.5% active;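 active = inhibition above about 50% when tested at 10 µM, limit read from the data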
PPC-1+TRAIL kill: compounds killing PPC-1 cancer cells with TRAIL present, primary screen, TRAIL potentiator project, ATPLite luminescence, uHTS. PPC-1 cells + TRAIL, ATPLite viability luminescence. cell killing (% activity), % at 4 µM or 5 µM. 220,000 tested, 0.41% active. AID 1443, 2008;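 active = cell killing above 50% in the first pass at 4 µM, then a duplicate retest at 5 µM averaging 50% or more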;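 also: plate controls were cells with TRAIL plus DMSO for no effect and medium-only wells lacking cells for full effect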
C8 TRAIL sens: viability loss with TRAIL in NB7+C8 cells, primary screen, TRAIL sensitizer project, cell-based, ATPlite luminescence; inhibition (viability loss, TRAIL sensitization), % at 10 µM; 360,000 tested, 1% active; AID 624354, 2012;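 active = compounds causing at least 50% loss of cell viability in the single-dose screen, relative to plate controls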
An asterisk follows results filed as active. In the library only some 1.5% were active in any assay of this set; here they are far more common.

CCOc1ccc(NC(=O)c2cc(S(=O)(=O)N3CCOCC3)cn2C)cc1 was read as C8 TRAIL sens 5.
Screening CC(C)c1ccc(/C=N\NC(=O)c2ccc(Cn3cccn3)o2)cc1 returned FLuc stim CS 0.3, FLuc inh counter 72*, PPC-1+TRAIL kill 21 and C8 TRAIL sens 33.
`O=C(CCc1ccccc1)Nc1cc(S(=O)(=O)N2CCOCC2)ccc1N1CCCC1` gave C8 TRAIL sens 1.
For FC(F)(F)c1cnc(-c2cnc(-c3ccccn3)nc2)c(Cl)c1 the results were FLuc stim CS 0.4, FLuc inh counter 64*, PPC-1+TRAIL kill 47 and C8 TRAIL sens 36.
COc1ccc2c(c1)CC/C2=N\OC(=O)c1cccc(C)c1 was read as FLuc stim CS 0.2, FLuc inh counter 78*, PPC-1+TRAIL kill 2 and C8 TRAIL sens 47.
Screening O=C(Oc1ccc(/C=N/NC(=O)c2ccccn2)cc1)c1ccc(Br)cc1 returned C8 TRAIL sens 18.
`CCCCNC(=S)NNC(=O)c1cc(-c2cccnc2)nc2ccccc12` gave C8 TRAIL sens 8.
`COc1ccccc1C(=O)COC(=O)CNS(=O)(=O)c1ccc(C)c(C)c1` gave C8 TRAIL sens 1.
`Nc1c(C(=O)N2CCOCC2)sc2nc3c(cc12)CCC3` gave FLuc stim CS 0.7, FLuc inh counter 31 and C8 TRAIL sens -3.
For c1ccc(-c2noc(-c3ccc4c(c3)OCO4)n2)cc1 the results were FLuc stim CS 0.3, FLuc inh counter 69*, PPC-1+TRAIL kill 44 and C8 TRAIL sens 43.
For CCOc1ccc(-c2cc(C(=O)N3CCC(C)CC3)c3ccccc3n2)cc1 the results were C8 TRAIL sens 54*.
For Nc1nc2ccc(-c3nc4ccccc4o3)cc2s1 the results were FLuc stim CS 0.4, FLuc inh counter 58*, PPC-1+TRAIL kill 42 and C8 TRAIL sens 28.
`Cc1ccsc1C(=O)N/N=C/c1ccc2c(c1)OCO2` gave FLuc stim CS 0.4, FLuc inh counter 64*, PPC-1+TRAIL kill 25 and C8 TRAIL sens 29.
`N/C(=N\OC(=O)c1ccccc1)c1ccn[nH]1` gave C8 TRAIL sens 56*.
COC(=O)Cc1ccc(NC(=O)c2ccc(C(C)(C)C)cc2)cc1 was read as FLuc stim CS 0.4, FLuc inh counter 60*, PPC-1+TRAIL kill 40 and C8 TRAIL sens 74*.
For Cc1cccc(N/C=C/C(=O)c2cccs2)c1C the results were FLuc stim CS 0.1, FLuc inh counter 92*, PPC-1+TRAIL kill 59* and C8 TRAIL sens 79*.
`O=S(=O)(NC(CO)Cc1ccccc1)c1ccc(Br)cc1F` (stereo unspecified) gave C8 TRAIL sens 2.
O=C(OCc1ccccc1)c1cnc(Cl)c(Cl)c1 was read as C8 TRAIL sens -1.
For CCOC(=O)/C(=C/c1ccc(OC(F)F)cc1)C1=Nn2c(nnc2-c2ccc(Cl)cc2)SC1 the results were C8 TRAIL sens 90*.
Screening O=C(NC(=S)/C(=C1\CCCCCN1)[N+](=O)[O-])c1ccccc1 returned C8 TRAIL sens 78*.
For O=C(Cc1ccc([N+](=O)[O-])cc1)N/N=C/c1cccnc1 the results were C8 TRAIL sens 19.
Screening c1ccn(-c2ccc(-c3ccn[nH]3)cc2)c1 returned FLuc stim CS 0.5, FLuc inh counter 52*, PPC-1+TRAIL kill 10 and C8 TRAIL sens 12.
Cc1ccc(Nc2nc(CSc3nnc(-c4ccccc4C)n3C)cs2)cc1 was read as FLuc stim CS 0.4, FLuc inh counter 64*, PPC-1+TRAIL kill 23 and C8 TRAIL sens 38.
`C[C@H](O)CNC(=O)c1[nH]cnc1C(=O)Nc1ccc(CNC(=O)OC(C)(C)C)cc1` gave C8 TRAIL sens 8.
O=C(c1ccncc1)N1CCN(S(=O)(=O)c2ccc3ccccc3c2)CC1 was read as C8 TRAIL sens 3.
Screening Cc1ccc(C(=O)Nc2cnc3ccccn3c2=O)cc1 returned FLuc stim CS 0.8, FLuc inh counter 16, PPC-1+TRAIL kill 38 and C8 TRAIL sens 9.
`CC(C)NC(=O)c1onc(CSc2ccc(C(C)C)cc2)c1C(=O)O` gave FLuc stim CS 1, FLuc inh counter -4, PPC-1+TRAIL kill 96* and C8 TRAIL sens -10.
For Cc1ccc2c(=O)n3c(nc2c1)C(Cc1ccc(O)cc1)NC(=O)c1cc2ccccc2cc1-3 (stereo unspecified) the results were C8 TRAIL sens 33.
For CC(=O)Oc1ccc2c(=O)c(N3C(=O)c4ccccc4C3=O)c(C)oc2c1 the results were FLuc stim CS 0.9, FLuc inh counter 5, PPC-1+TRAIL kill 30 and C8 TRAIL sens -7.
`NC(C(=O)O)C1ON=C(Cl)C1O` (stereo unspecified) gave C8 TRAIL sens 78*.
Screening CC(=O)c1cccc(NC(=O)c2ccc3c(Cl)c4c(nc3c2)CCCC4)c1 returned FLuc stim CS 0.8, FLuc inh counter 20, PPC-1+TRAIL kill 10 and C8 TRAIL sens 15.
For CSc1ccc(/C=N/NC(=O)c2cccc(O)c2)cc1 the results were FLuc stim CS 0.1, FLuc inh counter 91*, PPC-1+TRAIL kill 54* and C8 TRAIL sens 74*.
Screening C#CCSc1nnc(CSc2nc3ccccc3s2)n1-c1ccccc1 returned FLuc stim CS 1, FLuc inh counter 1, PPC-1+TRAIL kill 14 and C8 TRAIL sens 86*.
`Cc1cc(C(=O)O)ccc1-n1c(C)cc(/C=C(/C#N)C(=O)Nc2ccccc2)c1C` gave FLuc stim CS 1, FLuc inh counter 0, PPC-1+TRAIL kill 9 and C8 TRAIL sens -9.
Cc1cccc(/C=C/c2nc3ccccc3c(=O)[nH]2)c1 was read as FLuc stim CS 0.3, FLuc inh counter 68*, PPC-1+TRAIL kill 41 and C8 TRAIL sens 55*.
c1ccc(-c2noc(-c3ccno3)n2)nc1 was read as PPC-1+TRAIL kill 15 and C8 TRAIL sens 5.
CCOC(=O)c1cnc2cc(-c3ccc(Cl)cc3)nn2c1N was read as FLuc stim CS 1, FLuc inh counter 3, PPC-1+TRAIL kill 17 and C8 TRAIL sens 5.
For CC(=O)N/N=C/c1c(C)[nH]n(-c2ccccc2)c1=O the results were FLuc stim CS 1, FLuc inh counter 4, PPC-1+TRAIL kill -2 and C8 TRAIL sens -2.
